According to article PMC3987113 (Toxicology and applied pharmacology, 2009):
“And” between values parts separate entries of the source, which are not always exact repeats. Equal values may be shown once. “Also recorded” adds a separate entry of the source. Read-outs that look alike come from different tables or passages of the source.

Assays:
[1] = Hepatic tissue level quantification by HRGC/HRMS; format: in vivo, C57BL/6 mice; settings: liver
[2] = system: hepatic gene expression; experiment: QRT-PCR verification of hepatic gene expression; format: in vivo, C57BL/6 mice
[3] = system: hepatic gene expression; experiment: Hepatic gene expression, Agilent 4 x 44K microarrays; format: in vivo, C57BL/6 mice
[4] = system: hepatic gene expression; experiment: Dose-response modeling of microarray data; format: in vivo, C57BL/6 mice; settings: Mus musculus, 24 h
[5] = system: Cyp2b10; experiment: Dose-response modeling of microarray data; format: in vivo, C57BL/6 mice; settings: C57BL/6, mouse, liver, oral
[6] = system: Cyp2c55; experiment: Dose-response modeling of microarray data; format: in vivo, C57BL/6 mice; settings: C57BL/6, mouse, liver, oral
[7] = Body and liver weights, time course study; format: in vivo, C57BL/6 mice; settings: for Liver weight / Relative liver weight / Body weight gain / Terminal body weight: 300 mg/kg PCB153 or 30 μg/kg TCDD, mean ± SD, n=5; for Body weight gain: terminal body weight divided by body weight prior to dosing
[8] = system: liver of immature, ovariectomized C57BL/6 mice; experiment: Liver histopathology; format: in vivo
[9] = Body and liver weights, 24 h dose-response study; format: in vivo, C57BL/6 mice; settings: for Liver weight / Relative liver weight / Body weight gain / Terminal body weight: 24 h; for Liver weight / Relative liver weight / Terminal body weight: mean ± SD, n=5; for Body weight gain: terminal body weight divided by body weight prior to dosing; for Terminal body weight: single gavage
Summary of the method: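 Immature ovariectomized female C57BL/6 mice, acclimatized 3 days, received a single oral gavage on PND 28 of 1, 3, 10, 30, 100 or 300 mg/kg test compound or sesame oil vehicle (0.1 ml), n=5 per group, sacrificed 24 h later. Compound was dissolved in acetone, diluted in sesame oil and the acetone evaporated under nitrogen. Analysis by ANOVA with Tukey's or Dunnett's post hoc test, p<0.05.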

[10] = hepatic mRNA, 300 mg/kg PCB153, maximum fold change, |fold change|≥1.5, P1(t)≥0.985
[11] = hepatic mRNA, 300 mg/kg PCB153, maximum fold change, |fold change|≥1.5, P1(t)≥0.985, 300 mg/kg
[12] = 300 mg/kg PCB153 or 30 μg/kg TCDD

## Clc1cc(Cl)c(-c2cc(Cl)c(Cl)cc2Cl)cc1Cl [PCB153, 2,2′,4,4′,5,5′-hexachlorobiphenyl]
[1]; 24 h, 1-300 mg/kg, significantly different from controls
  Hepatic PCB153 levels in dose-response study: dose-dependent increase in hepatic levels
[1]; 168 h vs 24 h, single gavage 300 mg/kg PCB153 or 30 μg/kg TCDD
  Decrease of hepatic level after 7 days: ~ 3.3 fold
[2]; 300 mg/kg PCB153 compared to TCDD, Fig. 6A-B
  Induction of AhR-battery genes (Cyp1a1, Cyp1a2, Tiparp): modestly induced
[2]; hepatic mRNA, time course, 30 μg/kg TCDD (Fig. 6A) or 300 mg/kg PCB153 (Fig. 6B)
  Cyp1a2 induction: ~ 1.8 fold
[2]; hepatic mRNA, time course, 300 mg/kg PCB153 or 30 μg/kg TCDD (Fig. 6A-B)
  Elovl5 fold change: −1.9 fold
[3]; PCB153 dose-response study
  Induction of CAR/PXR regulated genes Cyp2b10, Cyp3a11, Ces2, Insig2, Abcc3: dose-dependently induced
[3]; [10]
  PCB153 fold change, Abcc3: 1.9 fold
  PCB153 fold change, Acsl3: −3.1 fold
  PCB153 fold change, Agpat4: −1.9 fold
  PCB153 fold change, Akr1b7: 22.1 fold
  PCB153 fold change, Akr1c20: −2.3 fold
  PCB153 fold change, Aox1: 2.9 fold
  PCB153 fold change, Cdca2: 2.8 fold
  PCB153 fold change, Cds2: 1.7 fold
  PCB153 fold change, Ces2: 5.8 fold
  PCB153 fold change, Cyp2b9: 7.6 fold
  PCB153 fold change, Cyp2b10: 27.5 fold
  PCB153 fold change, Cyp2b23: 19.7 fold
  PCB153 fold change, Cyp2c54: 2.4 fold
  PCB153 fold change, Cyp3a25: 3.8 fold
  PCB153 fold change, Dhfr: −2.1 fold
  PCB153 fold change, Elovl6: −3.8 fold
  PCB153 fold change, Fasn: −3.9 fold
  PCB153 fold change, Fmo5: 3.0 fold
  PCB153 fold change, Gadd45a: 2.0 fold
  PCB153 fold change, Gpx2: 1.7 fold
  PCB153 fold change, Gsta2: 4.1 fold
  PCB153 fold change, Gstm4: 4.0 fold
  PCB153 fold change, Gstt3: 1.7 fold
  PCB153 fold change, Hmgcr: −5.3 fold
  PCB153 fold change, Hsd17b2: −2.0 fold
  PCB153 fold change, Insig2: 5.9 fold
  PCB153 fold change, Mad1l1: 2.4 fold
  PCB153 fold change, Myc: 2.9 fold
  PCB153 fold change, Nol3: 4.9 fold
  PCB153 fold change, Pla2g12a: 1.7 fold
  PCB153 fold change, Slc1a4: −2.5 fold
  PCB153 fold change, Slc23a1: 2.3 fold
  PCB153 fold change, Smpd3: 10.8 fold
  PCB153 fold change, Srebf1: −2.4 fold
  PCB153 fold change, Srebf2: −2.1 fold
  PCB153 fold change, Ugdh: 2.5 fold
[3]; [11]
  PCB153 fold change, Cyp2c55: 48 fold and 48.4 fold
  PCB153 fold change, Gadd45b: 10.7 fold
  PCB153 fold change, Zwint: 1.8 fold
[3]; hepatic mRNA, PCB153
  Ccl9 expression: induced expression
  Down-regulation of Acsl3, Srebf1 and Srebf2: −2.1 to −3.1 fold
[4]; read-out: ED50, Abcc3
  ED50: 2.9 mg/kg
[4]; read-out: ED50, Entpd5
  ED50: 34.2 mg/kg
[4]; read-out: ED50, Nol3
  ED50: 33.9 mg/kg
[5]
  ED50 at 24 h: 38.1 mg/kg
[6]
  ED50 at 24 h: 31.7 mg/kg
[7]; 300 mg/kg PCB153
  Effect on relative liver weight (RLW), time course study: increased (p<0.05) relative liver weight (RLW) at 72 and 168 h
[7]; 4 h
  Liver weight: 0.712 ± 0.048 g
  Relative liver weight: 0.057 ± 0.001
  Body weight gain: 1.0 ± 0.0
[7]; 4 h after single gavage
  Terminal body weight: 12.5 ± 0.8 g
[7]; 12 h
  Liver weight: 0.730 ± 0.075 g
  Relative liver weight: 0.056 ± 0.003
  Body weight gain: 1.0 ± 0.0
[7]; 12 h after single gavage
  Terminal body weight: 13.0 ± 0.6 g
[7]; 24 h
  Liver weight: 0.813 ± 0.137 g
  Relative liver weight: 0.061 ± 0.009
  Body weight gain: 1.1 ± 0.0
[7]; 24 h after single gavage
  Terminal body weight: 13.3 ± 0.9 g
[7]; 72 h
  Liver weight: 1.086 ± 0.135 g
  Relative liver weight: 0.069 ± 0.007
  Body weight gain: 1.1 ± 0.0
[7]; 72 h after single gavage
  Terminal body weight: 15.7 ± 0.7 g
[7]; 168 h
  Liver weight: 1.280 ± 0.074 g
  Relative liver weight: 0.072 ± 0.002
  Body weight gain: 1.4 ± 0.1
[7]; 168 h after single gavage
  Terminal body weight: 17.9 ± 1.2 g
[7]; any of the PCB153 doses or time points
  Effect on body weight gain: No significant decreases in body weight gain
[8]; 300 mg/kg PCB153
  Hepatocellular hypertrophy, time course study: increasing hypertrophic responses between 24 and 168 h; also recorded: induced hepatocellular hypertrophy between 24 and 168 h
[8]; 300 mg/kg PCB153, 24 h
  Hepatocellular vacuolization, dose-response study: induced the highest levels of hepatocellular vacuolization
[8]; [12]
  Hepatic lipid accumulation, Oil Red O staining: no fatty accumulation
  Necrosis and immune (mixed) cell infiltration in liver: did not elicit immune cell infiltration or necrosis; also recorded: absent; also recorded: did not induce necrosis or immune cell infiltration
[8]; 300 mg/kg PCB153 or 30 μg/kg TCDD, time course
  Hepatic inflammation: almost absent
[8]; 300 mg/kg PCB153 or 30 μg/kg TCDD, Fig. 2 at 168 h
  Hepatocellular vacuolization, time course study: minimal vacuolization and hepatocellular hypertrophy
[8]; PCB153, 24 h
  Hepatocellular hypertrophy, dose-response study: incidences of hypertrophy were not observed
[9]; 1 mg/kg
  Liver weight: 0.850 ± 0.121 g
  Relative liver weight: 0.059 ± 0.002
  Body weight gain: 1.1 ± 0.0
  Terminal body weight: 14.3 ± 1.8 g
[9]; 3 mg/kg
  Liver weight: 0.865 ± 0.119 g
  Relative liver weight: 0.060 ± 0.002
  Body weight gain: 1.1 ± 0.0
  Terminal body weight: 14.4 ± 1.7 g
[9]; 10 mg/kg
  Liver weight: 0.721 ± 0.073 g
  Relative liver weight: 0.056 ± 0.004
  Body weight gain: 1.1 ± 0.1
  Terminal body weight: 12.7 ± 1.1 g
[9]; 30 mg/kg
  Liver weight: 0.836 ± 0.066 g
  Relative liver weight: 0.062 ± 0.001
  Body weight gain: 1.1 ± 0.0
  Terminal body weight: 13.4 ± 1.0 g
[9]; 100 mg/kg
  Liver weight: 0.829 ± 0.071 g
  Relative liver weight: 0.060 ± 0.002
  Body weight gain: 1.1 ± 0.0
  Terminal body weight: 13.8 ± 1.1 g
[9]; 300 mg/kg PCB153, 24 h
  Effect on relative liver weight (RLW), dose-response study: significantly increased RLW at 24 h
[9]; 300 mg/kg
  Liver weight: 0.855 ± 0.152 g
  Relative liver weight: 0.067 ± 0.003
  Body weight gain: 1.1 ± 0.0
  Terminal body weight: 12.7 ± 1.9 g
